Experimental data pooled from the literature.
Compare with care: the assays were run in different laboratories.
Target: Calcium/calmodulin-dependent protein kinase type II subunit alpha (CAMK2A, Homo sapiens, UniProt Q9UQM7)

| SMILES | read-out | technique | tested at | remaining binding |
| --- | --- | --- | --- | --- |
| CN(C(=O)c1ccccc1)c1cc(N(C)c2ccc3c(c2)CCc2ccc(C(=O)NCCN4CCOCC4)cc2C3=O)ccc1F | cell-free assay | competition with immobilised ligand | 1 µM | 86% |
| Nc1ncc2c(n1)-c1c([nH]c3ccc(C#CC4CC4)cc13)CCCC2 | binding | competition with immobilised ligand | 1 µM | 100% |
| Cc1cnc(Nc2ccc(C(=O)N3CCC(N4CCCC4)CC3)cc2)nc1-c1cc2ccccc2s1 | binding | competition with immobilised ligand | 1 µM | 58% |
| CN(C)c1nccc(-c2cnn3ncccc23)n1 | binding |  | 1 µM | 62% |
| COc1ccc2c(c1)O[C@H](c1ccc(OC)c(OC)c1)C[C@@H]2NC(=O)C1(c2ccc3c(c2)OC(F)(F)O3)CC1 | cell-free assay | competition with immobilised ligand | 1 µM | 100% |
| O=C(c1ccc(Nc2ncc(Cl)c(-c3ccc(Cl)s3)n2)cc1)N1CCC(N2CCCC2)CC1 | binding | competition with immobilised ligand | 1 µM | 82% |
| CN(c1nccc(-c2cnn3ncccc23)n1)C1CC1 | binding |  | 1 µM | 93% |
| O=c1nc(-c2ccccn2)sc2ccccc12 | cell-free assay | competition with immobilised ligand | 1 µM | 100% |
| FC(F)(F)Oc1cccc(-c2cnc3ccc(-c4ccncc4)nn23)c1 | cell-free assay | competition with immobilised ligand | 5 µM | 14% |
| N[C@@H]1CCN(c2nccc(-c3cnn4ncccc34)n2)C1 | binding |  | 1 µM | 100% |
| O=C(NCC1CCOCC1)c1n[nH]cc1NC(=O)c1c(F)cccc1F | binding | competition with immobilised ligand | 1 µM | 94% |
| COc1cnc(Nc2cccc(S(N)(=O)=O)c2)nc1N1CCN(c2ccccc2)CC1 | binding | competition with immobilised ligand | 1 µM | 87% |
| FC(F)(F)c1ccc2c(c1)nc(-c1cccnc1)n2C1CC1 | cell-free assay | competition with immobilised ligand | 1 µM | 88% |
| F[C@@H]1CCN(c2nccc(-c3cnn4ncccc34)n2)C1 | binding |  | 1 µM | 100% |
| C[C@@H](c1ccc(-n2cnc3c(N)ncnc32)cc1)N1CCc2nn(C)c(Cc3ccccc3)c2C1=O | binding | competition with immobilised ligand | 0.1 µM | 91% |
| C=CC(=O)N1CCC(C(=O)NCC(=O)N2CCN(c3nc(-c4cnc(N)nc4C(F)F)nc(N4CCOCC4)n3)CC2)CC1 | binding | competition with immobilised ligand | 1 µM | 96% |
| CS(=O)(=O)NCC[C@H](NC(=O)c1cncc2c1cnn2-c1ccc(F)cc1)c1ccnc(S(C)(=O)=O)c1 | cell-free assay | competition with immobilised ligand | 1 µM | 100% |
| C[C@H]1CCN(c2nccc(-c3cnn4ncccc34)n2)C1 | binding |  | 1 µM | 91% |
| O=C(N1CCS(=O)(=O)CC1)N1C[C@H](c2ccc(OC(F)(F)F)cc2)C[C@H](c2nc(C3CC3)no2)C1 | cell-free assay | competition with immobilised ligand | 1 µM | 100% |
| c1cnn2ncc(-c3ccnc(N4CCC45COC5)n3)c2c1 | binding |  | 1 µM | 76% |
| O=C(c1ccc(Nc2nccc(-c3cc4ccccc4s3)n2)cc1)N1CCC(N2CCCC2)CC1 | binding | competition with immobilised ligand | 1 µM | 95% |
| CC(=O)C1=C(C)N(c2cccc(C(F)(F)F)c2)C(=O)N[C@@H]1c1ccc(C#N)nc1 | cell-free assay | competition with immobilised ligand | 1 µM | 92.5% |
